Test results from paper PMC8336461 (Chemical Science, 2021).

Legend:
[1] = Hep G2 cytotoxicity assay; type: cell-based; settings: human, Hep G2 cells
[2] = system: T. brucei brucei Lister 427 bloodstream-form parasites; experiment: T. brucei cell viability assay; type: cell-based; settings: Trypanosoma brucei, 48 h, read-out: T. brucei EC50
Outline: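 Parasite EC50 reported as the mean ± standard error of 3 biological replicates. Each biological replicate's EC50 was calculated from technical triplicate data.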

[3] = system: extracellular L. amazonensis; settings: read-out: EC50 against L. amazonensis; cited from earlier work
T. brucei = settings: read-out: EC50 against T. brucei; cited from earlier work

COC(=O)c1[nH]c(C(=O)OC)c(-c2c[nH]c3ccc(Cl)cc23)c1-c1c[nH]c2ccc(Cl)cc12 [Compound 12, lynamicin D]
CC50 at 72 h [1]: > 10 µM
EC50 [2]: 8.3 ± 1 µM

CCCCCCCCCCCCCCCCOP(=O)([O-])OCC[N+](C)(C)C [miltefosine]
EC50 [3]: 1.2 µM

CC1(C)OB(O)c2cc(NC(=O)c3ccc(F)cc3C(F)(F)F)ccc21 [acoziborole]
EC50 (T. brucei): 0.6 µM

COC(=O)c1[nH]cc(-c2c[nH]c3ccc(Cl)cc23)c1-c1c[nH]c2ccc(Cl)cc12 [Compound 13, lynamicin A]
CC50 at 72 h [1]: > 10 µM
EC50 [2]: 8.2 ± 0.45 µM
